Columns and labels:
Hepatitis B virus = assay: Antiviral activity against Hepatitis B virus infected in human HepAD38 assessed as reduction of viral DNA level on day 7 by quantitative-PCR assay analysis; assay type: functional, organism-based
[1] = molecular target: Human immunodeficiency virus type 1 reverse transcriptase (Human immunodeficiency virus 1) (UniProt Q72547); assay: Ratio Kpol to Kd for wild type HIV 1 reverse transcriptase
Method in brief: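 Pre-steady-state single-turnover incorporation by purified WT HIV-1 RT (200 nM, final), pre-incubated with 20 nM T/P substrate, then mixed with nucleotide at varying concentrations plus metal ions. Reaction at 37 °C in 50 mM Tris-HCl pH 7.5, 50 mM KCl, 10 mM MgCl₂. Aliquots quenched in gel loading buffer at 1-60 min. 20mer→21mer conversion quantified on gel. k_obs from burst fit, k_pol and K_d from hyperbolic fit, efficiency taken as k_pol/K_d.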

[2] = test system: Human immunodeficiency virus 1; assay: Antiviral activity against HIV1 LAV1 infected in phytohemagglutininin-stimulated human PBMC assessed as RT level after 6 days by microdilution plate assay; assay type: functional, organism-based
[3] = Cytotoxicity against human HepAD38 cells; assay type: cell-based
[4] = molecular target: Human immunodeficiency virus type 1 reverse transcriptase (Human immunodeficiency virus 1, UniProt Q72547); assay: Binding affinity to HIV1 reverse transcriptase assessed as L-3'-azido-NTP incorporation in nascent DNA
[5] = molecular target: Human immunodeficiency virus type 1 reverse transcriptase (Human immunodeficiency virus 1) (UniProt Q72547); assay: Selectivity ratio of Kpol to Kd for dCTP to Kpol to Kd for compound at HIV1 reverse transcriptase
PBMC [6] = assay: Cytotoxicity against phytohemagglutininin-stimulated human PBMC after 6 days by trypan blue exclusion assay; assay type: cell-based; conditions: 144 h
CCRF-CEM = assay: Cytotoxicity against human CEM cells after 6 days by trypan blue exclusion assay; assay type: cell-based; conditions: 144 h
Vero = assay: Cytotoxicity against african green monkey Vero cells after 3 days by hemocytometry; assay type: cell-based; conditions: Chlorocebus sabaeus, 72 h
[7] = molecular target: Human immunodeficiency virus type 1 reverse transcriptase (Human immunodeficiency virus 1) (UniProt Q72547); assay: Selectivity ratio of Kpol to Kd for dATP to Kpol to Kd for compound at HIV1 reverse transcriptase
PBMC [8] = assay: Drug metabolism in human phytohemagglutininin-stimulated human PBMC assessed as compound level per 10^6 cells at 50 uM after 4 hrs by LC-MS/MS analysis; assay type: ADME, cell-based
PBMC [9] = assay: Drug metabolism in human phytohemagglutininin-stimulated human PBMC assessed as 9-(3-azido-2,3-dideoxy-b-L-ribofuranosyl)-2-amino-6-chloropurine level per 10^6 cells at 50 uM after 4 hrs by LC-MS/MS analysis; assay type: ADME, cell-based
Method in brief: (§1)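 PHA-activated human PBM cells incubated with nucleoside at 50 μM for 4 h at 37 °C, then PBS-washed. Intracellular nucleoside and nucleotide metabolites were extracted with 60% ice-cold methanol, dried, redissolved in HPLC mobile phase, and quantified by LC-MS/MS.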

PBMC [10] = assay: Drug metabolism in human phytohemagglutininin-stimulated human PBMC assessed as 9-(3-azido-2,3-dideoxy-b-L-ribofuranosyl)-2-amino-6-chloropurine monophosphate level per 10^6 cells at 50 uM after 4 hrs by LC-MS/MS analysis; assay type: ADME, cell-based; method in brief: as §1
PBMC [11] = assay: Drug metabolism in human phytohemagglutininin-stimulated human PBMC assessed as 9-(3-azido-2,3-dideoxy-b-L-ribofuranosyl)-2-amino-6-chloropurine diphosphate level per 10^6 cells at 50 uM after 4 hrs by LC-MS/MS analysis; assay type: ADME, cell-based; method in brief: as §1
PBMC [12] = assay: Drug metabolism in human phytohemagglutininin-stimulated human PBMC assessed as 9-(3-azido-2,3-dideoxy-b-L-ribofuranosyl)-2-amino-6-chloropurine triphosphate level per 10^6 cells at 50 uM after 4 hrs by LC-MS/MS analysis; assay type: ADME, cell-based; method in brief: as §1
PBMC [13] = assay: Drug metabolism in human phytohemagglutininin-stimulated human PBMC assessed as 30-azido-20,30-dideoxy-b-L-adenosine level per 10^6 cells at 50 uM after 4 hrs by LC-MS/MS analysis; assay type: ADME, cell-based; method in brief: as §1
PBMC [14] = assay: Drug metabolism in human phytohemagglutininin-stimulated human PBMC assessed as 30-azido-20,30-dideoxy-b-L-adenosine monophosphate level per 10^6 cells at 50 uM after 4 hrs by LC-MS/MS analysis; assay type: ADME, cell-based; method in brief: as §1
PBMC [15] = assay: Drug metabolism in human phytohemagglutininin-stimulated human PBMC assessed as 30-azido-20,30-dideoxy-b-L-adenosine diphosphate level per 10^6 cells at 50 uM after 4 hrs by LC-MS/MS analysis; assay type: ADME, cell-based; method in brief: as §1
PBMC [16] = assay: Drug metabolism in human phytohemagglutininin-stimulated human PBMC assessed as 30-azido-20,30-dideoxy-b-L-adenosine triphosphate level per 10^6 cells at 50 uM after 4 hrs by LC-MS/MS analysis; assay type: ADME, cell-based; method in brief: as §1
[17] = Human immunodeficiency virus 1, LAV1, 144 h
[18] = Hepatitis B virus, HePAD38, 168 h

Cc1cn([C@H]2C[C@H](N=[N+]=[N-])[C@@H](CO)O2)c(=O)[nH]c1=O (stereo in doubt) [ZIDOVUDINE]
EC50 (Hepatitis B virus): > 10 µM

Nc1ncnc2c1ncn2[C@H]1C[C@H](O)[C@@H](COP(=O)(O)OP(=O)(O)OP(=O)(O)O)O1
Ratio [1]: 455 µM⁻¹ min⁻¹

Cc1cn([C@H]2C[C@H](N=[N+]=[N-])[C@@H](CO)O2)c(=O)[nH]c1=O (stereo in doubt; 27) [ZIDOVUDINE]
EC50 [2]: > 100 µM | EC90 [2]: > 100 µM | EC50 (Hepatitis B virus): > 100 µM | Activity [3]: Non-toxic

Cc1cn([C@H]2C[C@H](N=[N+]=[N-])[C@@H](CO[P@](=O)(O)O[P@](=O)(O)OP(=O)(O)O)O2)c(=O)[nH]c1=O (single isomer, unassigned) [ZIDOVUDINE TRIPHOSPHATE]
Kd [4]: 55 µM

Nc1ccn([C@@H]2CS[C@H](COP(=O)(O)OP(=O)(O)OP(=O)(O)O)O2)c(=O)n1 [LAMIVUDINE TRIPHOSPHATE]
Kd [4]: 0.13 µM | Ratio [1]: 5.46 µM⁻¹ min⁻¹ | Selectivity ratio [5]: 11.9

CCOC(=O)[C@H](C)NP(=O)(OC[C@@H]1O[C@H](n2cnc3c(N)nc(N)nc32)C[C@H]1N=[N+]=[N-])Oc1ccccc1 (stereo not given in full)
EC50 [2, 17]: 15.8 µM | EC90 [2, 17]: > 100 µM | EC50 (Hepatitis B virus; [18]): > 100 µM | IC50 (PBMC [6]): > 100 µM | IC50 (CCRF-CEM): > 100 µM | IC50 (Vero): > 100 µM | Activity [3]: Non-toxic

[N-]=[N+]=N[C@@H]1C[C@@H](n2cnc3c(N)ncnc32)O[C@H]1COP(=O)(O)OP(=O)(O)OP(=O)(O)O
Kd [4]: 15 µM | Ratio [1]: 0.023 µM⁻¹ min⁻¹ | Selectivity ratio [7]: 19800

CCOC(=O)[C@H](C)NP(=O)(OC[C@@H]1O[C@H](n2cnc3c(Cl)ncnc32)C[C@H]1N=[N+]=[N-])Oc1ccccc1 (stereo not given in full)
EC50 [2, 17]: 16.5 µM | EC90 [2, 17]: 83.1 µM | EC50 (Hepatitis B virus; [18]): > 100 µM | IC50 (PBMC [6]): 69.2 µM | IC50 (CCRF-CEM): 5.8 µM | IC50 (Vero): > 100 µM | Activity [3]: Non-toxic

CCOC(=O)[C@H](C)NP(=O)(OC[C@@H]1O[C@H](n2cnc3c(Cl)nc(N)nc32)C[C@H]1N=[N+]=[N-])Oc1ccccc1 (stereo not given in full)
EC50 [2, 17]: 16.5 µM | EC90 [2, 17]: 55.9 µM | EC50 (Hepatitis B virus; [18]): > 100 µM | IC50 (PBMC [6]): 71 µM | IC50 (CCRF-CEM): 23.1 µM | IC50 (Vero): > 100 µM | Activity (PBMC [8]): 12 fmol | Activity [3]: Non-toxic | Activity (PBMC [9]): 49 fmol | Activity (PBMC [10]): 430 fmol | Activity (PBMC [11]): 190 fmol | Activity (PBMC [12]): 10 fmol

[N-]=[N+]=N[C@@H]1C[C@@H](n2cnc3c(N)nc(N)nc32)O[C@H]1COP(=O)(O)OP(=O)(O)OP(=O)(O)O
Kd [4]: 2.3 µM | Ratio [1]: 0.062 µM⁻¹ min⁻¹ | Selectivity ratio [7]: 7340

CCOC(=O)[C@H](C)NP(=O)(OC[C@@H]1O[C@H](n2cnc3c(O)nc(N)nc32)C[C@H]1N=[N+]=[N-])Oc1ccccc1 (stereo not given in full)
EC50 [2, 17]: > 100 µM | EC90 [2, 17]: > 100 µM | EC50 (Hepatitis B virus; [18]): > 100 µM | IC50 (PBMC [6]): > 100 µM | IC50 (CCRF-CEM): > 100 µM | IC50 (Vero): > 100 µM | Activity [3]: Non-toxic

Nc1ccn([C@@H]2CS[C@H](CO)O2)c(=O)n1 [LAMIVUDINE]
EC50 (Hepatitis B virus; [18]): 0.06 µM | IC50 (PBMC [6]): > 100 µM | IC50 (CCRF-CEM): > 100 µM | IC50 (Vero): > 100 µM | Activity [3]: Non-toxic

CCOC(=O)[C@H](C)NP(=O)(OC[C@@H]1O[C@H](n2cnc3c(N)ncnc32)C[C@H]1N=[N+]=[N-])Oc1ccccc1 (stereo not given in full)
EC50 [2, 17]: 1.4 µM | EC90 [2, 17]: 15.6 µM | EC50 (Hepatitis B virus; [18]): > 100 µM | IC50 (PBMC [6]): > 100 µM | IC50 (CCRF-CEM): > 100 µM | IC50 (Vero): > 100 µM | Activity [3]: Non-toxic | Activity (PBMC [13]): 7500 fmol | Activity (PBMC [14]): 4200 fmol | Activity (PBMC [15]): 1200 fmol | Activity (PBMC [16]): 7400 fmol

[N-]=[N+]=N[C@@H]1C[C@@H](n2cnc3c(O)nc(N)nc32)O[C@H]1COP(=O)(O)OP(=O)(O)OP(=O)(O)O
Kd [4]: 0.23 µM

CCOC(=O)[C@H](C)NP(=O)(OC[C@@H]1O[C@H](n2cc(C)c(=O)[nH]c2=O)C[C@H]1N=[N+]=[N-])Oc1ccccc1 (stereo not given in full)
EC50 [2, 17]: > 100 µM | EC90 [2, 17]: > 100 µM | EC50 (Hepatitis B virus; [18]): > 100 µM | IC50 (PBMC [6]): > 100 µM | IC50 (CCRF-CEM): > 100 µM | IC50 (Vero): > 100 µM | Activity [3]: Non-toxic

Nc1ccn([C@H]2C[C@H](O)[C@@H](CO)O2)c(=O)n1 [DOXECITINE]
Kd [4]: 1.1 µM | Ratio [1]: 65 µM⁻¹ min⁻¹
